In ChEMBL document CHEMBL1155468, “Syntheses and evaluation of anticonvulsant profile and teratogenicity of novel amide derivatives of branched aliphatic carboxylic acids with 4-aminobenzensulfonamide” (J Med Chem, 2010):
Calls of active or inactive are those of the source. The calls are words filed in the database; no cut-off is given here.

Assays:
Mus musculus [1] = test: Anticonvulsant activity in CF1 albino mouse assessed as inhibition of subcutaneous pentylenetetrazole-induced seizures at 30 mg/kg, ip after 0.5 hrs; assay type: functional, organism-based; parameters: dose 30 mg/kg
How it was run: (§1)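 Adult male CF no. 1 albino mice (18-25 g) dosed ip with compound suspended in 0.5% methylcellulose (0.01 mL/g). Convulsant: pentylenetetrazol dissolved in 0.9% saline as a 0.85% solution for mice, given subcutaneously.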

Mus musculus [2] = test: Anticonvulsant activity in CF1 albino mouse assessed as inhibition of subcutaneous pentylenetetrazole-induced seizures at 100 mg/kg, ip after 0.5 hrs; assay type: functional, organism-based; parameters: dose 100 mg/kg; how it was run: as §1
Mus musculus [3] = test: Anticonvulsant activity in CF1 albino mouse assessed as inhibition of subcutaneous pentylenetetrazole-induced seizures at 300 mg/kg, ip after 0.5 hrs; assay type: functional, organism-based; parameters: dose 300 mg/kg; how it was run: as §1
Mus musculus [4] = test: Anticonvulsant activity in CF1 albino mouse assessed as inhibition of subcutaneous pentylenetetrazole-induced seizures at 30 mg/kg, ip after 4 hrs; assay type: functional, organism-based; parameters: dose 30 mg/kg; how it was run: as §1
Mus musculus [5] = test: Anticonvulsant activity in CF1 albino mouse assessed as inhibition of subcutaneous pentylenetetrazole-induced seizures at 100 mg/kg, ip after 4 hrs; assay type: functional, organism-based; parameters: dose 100 mg/kg; how it was run: as §1
Mus musculus [6] = test: Teratogenic effect in SWV mouse assessed as resorptions at 511 mg/kg, ip administered on morning of day 8 of gestation; assay type: toxicity, organism-based; parameters: dose 511 mg/kg, route intraperitoneal; settings: in vivo
How it was run: (§2)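 SWV inbred mice: two-month-old nulligravid females mated overnight with males and checked for vaginal plugs next morning; gestation onset taken as 10 p.m. the previous night. On gestation day 8.5 each dam got one ip injection, 0.55–2.7 mmol/kg, in 25% aqueous Cremophor EL (vehicle controls dosed alike), 10 μL/g body weight. Litters and implants tallied; resorptions and live fetuses reported as counts with percentages.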

Mus musculus [7] = test: Teratogenic effect in SWV mouse assessed as resorptions at 310 mg/kg, ip administered on morning of day 8 of gestation; assay type: toxicity, organism-based; parameters: dose 310 mg/kg, route intraperitoneal; settings: in vivo; how it was run: as §2
Mus musculus [8] = test: Teratogenic effect in SWV mouse assessed as resorptions at 156 mg/kg, ip administered on morning of day 8 of gestation; assay type: toxicity, organism-based; parameters: dose 156 mg/kg, route intraperitoneal; settings: in vivo; how it was run: as §2
Mus musculus [9] = test: Teratogenic effect in SWV mouse assessed as fetuses with neural tube deffects at 511 mg/kg, ip administered on morning of day 8 of gestation; assay type: toxicity, organism-based; parameters: dose 511 mg/kg, route intraperitoneal; settings: in vivo
How it was run: (§3)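 Two-month-old nulligravid SWV females were mated overnight and checked for vaginal plugs the next morning; gestation onset was set at 10 p.m. the previous night. On gestation day 8.5, each dam received a single ip injection (0.55-2.7 mmol/kg range) or vehicle (25% aqueous Cremophor EL) at 10 μL/g body weight. Litters were scored for implants, resorptions, live and dead fetuses, and fetuses with neural tube defects.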

Mus musculus [10] = test: Teratogenic effect in SWV mouse assessed as fetuses with neural tube deffects at 310 mg/kg, ip administered on morning of day 8 of gestation; assay type: toxicity, organism-based; parameters: dose 310 mg/kg, route intraperitoneal; settings: in vivo; how it was run: as §3
Mus musculus [11] = test: Teratogenic effect in SWV mouse assessed as live fetuses at 511 mg/kg, ip administered on morning of day 8 of gestation; assay type: toxicity, organism-based; parameters: dose 511 mg/kg, route intraperitoneal; settings: in vivo; how it was run: as §2
Mus musculus [12] = test: Teratogenic effect in SWV mouse assessed as live fetuses at 310 mg/kg, ip administered on morning of day 8 of gestation; assay type: toxicity, organism-based; parameters: dose 310 mg/kg, route intraperitoneal; settings: in vivo; how it was run: as §3
Mus musculus [13] = test: Teratogenic effect in SWV mouse assessed as live fetuses at 156 mg/kg, ip administered on morning of day 8 of gestation; assay type: toxicity, organism-based; parameters: dose 156 mg/kg, route intraperitoneal; settings: in vivo; how it was run: as §3
Mus musculus [14] = test: Anticonvulsant activity in CF1 albino mouse assessed as inhibition of maximal electroshock-induced seizures at 30 mg/kg, ip after 0.5 hrs; assay type: functional, organism-based; parameters: dose 30 mg/kg
How it was run: (§4)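 Test compounds suspended in 0.5% methylcellulose and given ip to adult male CF no. 1 albino mice (18-25 g) at 0.01 mL/g body weight before maximal electroshock challenge.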

Mus musculus [15] = test: Anticonvulsant activity in CF1 albino mouse assessed as inhibition of maximal electroshock-induced seizures at 100 mg/kg, ip after 0.5 hrs; assay type: functional, organism-based; parameters: dose 100 mg/kg; how it was run: as §4
Mus musculus [16] = test: Anticonvulsant activity in CF1 albino mouse assessed as inhibition of maximal electroshock-induced seizures at 300 mg/kg, ip after 0.5 hrs; assay type: functional, organism-based; parameters: dose 300 mg/kg; how it was run: as §4
Mus musculus [17] = test: Anticonvulsant activity in CF1 albino mouse assessed as inhibition of maximal electroshock-induced seizures at 30 mg/kg, ip after 4 hrs; assay type: functional, organism-based; parameters: dose 30 mg/kg; how it was run: as §4
Mus musculus [18] = test: Anticonvulsant activity in CF1 albino mouse assessed as inhibition of maximal electroshock-induced seizures at 300 mg/kg, ip after 4 hrs; assay type: functional, organism-based; parameters: dose 300 mg/kg; how it was run: as §4
Mus musculus [19] = test: Anticonvulsant activity in CF1 albino mouse assessed as inhibition of subcutaneous pentylenetetrazole-induced seizures at 300 mg/kg, ip after 4 hrs; assay type: functional, organism-based; parameters: dose 300 mg/kg; how it was run: as §1
Mus musculus [20] = test: Neurotoxicity in CF1 albino mouse assessed as motor impairment at 30 mg/kg, ip after 0.5 hrs; assay type: toxicity, organism-based; parameters: dose 30 mg/kg, route intraperitoneal; settings: in vivo
Mus musculus [21] = test: Neurotoxicity in CF1 albino mouse assessed as motor impairment at 100 mg/kg, ip after 0.5 hrs; assay type: toxicity, organism-based; parameters: dose 100 mg/kg, route intraperitoneal; settings: in vivo
Mus musculus [22] = test: Neurotoxicity in CF1 albino mouse assessed as motor impairment at 300 mg/kg, ip after 0.5 hrs; assay type: toxicity, organism-based; parameters: dose 300 mg/kg, route intraperitoneal; settings: in vivo
Mus musculus [23] = test: Neurotoxicity in CF1 albino mouse assessed as motor impairment at 30 mg/kg, ip after 4 hrs; assay type: toxicity, organism-based; parameters: dose 30 mg/kg, route intraperitoneal; settings: in vivo
Mus musculus [24] = test: Neurotoxicity in CF1 albino mouse assessed as motor impairment at 100 mg/kg, ip after 4 hrs; assay type: toxicity, organism-based; parameters: dose 100 mg/kg, route intraperitoneal; settings: in vivo
Mus musculus [25] = test: Neurotoxicity in CF1 albino mouse assessed as motor impairment at 300 mg/kg, ip after 4 hrs; assay type: toxicity, organism-based; parameters: dose 300 mg/kg, route intraperitoneal; settings: in vivo
Rattus norvegicus [26] = species: Rattus norvegicus; test: Protective index, ratio of TD50 for rat to ED50 for maximal electroshock-induced rat seizure model
Rattus norvegicus [27] = test: Neurotoxicity in Sprague-Dawley rat assessed as motor impairment at 30 mg/kg, po after 0.25 to 4 hrs; settings: in vivo
Rattus norvegicus [28] = test: Anticonvulsant activity in po dosed rat assessed as inhibition of maximal electroshock-induced seizures
Rattus norvegicus [29] = test: Anticonvulsant activity in Sprague-Dawley rat assessed as inhibition of maximal electroshock-induced seizures at 30 mg/kg, po after 2 hrs
Rattus norvegicus [30] = test: Anticonvulsant activity in Sprague-Dawley rat assessed as inhibition of maximal electroshock-induced seizures at 30 mg/kg, po after 4 hrs

For CCC(CC)C(=O)NCc1ccc(S(N)(=O)=O)cc1, the Activity (Mus musculus [1]) was “inactive”, the Activity (Mus musculus [2]) was “inactive” and the Activity (Mus musculus [3]) was “inactive”. For the same molecule, the Activity (Mus musculus [4]) was “inactive”, the Activity (Mus musculus [5]) was “inactive” and the Activity (Mus musculus [6]) was 6.4%. It also gave an Activity (Mus musculus [7]) of 6.5%, an Activity (Mus musculus [8]) of 5.6% and an Activity (Mus musculus [9]) of 3.1%. For the same molecule, the Activity (Mus musculus [10]) was 3.4%, the Activity (Mus musculus [11]) was 93.6% and the Activity (Mus musculus [12]) was 93.5%. The Activity (Mus musculus [13]) was 94.4%, the Activity (Mus musculus [14]) was “inactive” and the Activity (Mus musculus [15]) was “Active”. For the same molecule, the Activity (Mus musculus [16]) was “Active”, the Activity (Mus musculus [17]) was “inactive” and the Activity (Mus musculus [18]) was “Active”. For the same molecule, the Activity (Mus musculus [19]) was “inactive”, the Activity (Mus musculus [20]) was “Non-toxic” and the Activity (Mus musculus [21]) was “Non-toxic”. For the same molecule, the Activity (Mus musculus [22]) was “Non-toxic”, the Activity (Mus musculus [23]) was “Non-toxic” and the Activity (Mus musculus [24]) was “Non-toxic”. For the same molecule, the Activity (Mus musculus [25]) was “Non-toxic”, the “Ratio TD50/ED50” value (Rattus norvegicus [26]) was greater than 20.2 and the Activity (Rattus norvegicus [27]) was “Non-toxic”. The ED50 (Rattus norvegicus [28]) was 24.7 mg/kg, the Activity (Rattus norvegicus [29]) was “inactive” and the Activity (Rattus norvegicus [30]) was “inactive”.
